Key:
Type in all cases: functional
A549 = experiment: Antitumor activity against A549/ATCC cell line; conditions: Homo sapiens
How it was run: (§1)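 Drugs were screened against a panel of up to 60 human cancer cell lines. The end-point was LC50, the drug concentration lethal to 50% of the cancer cells. Values were expressed as log LC50 and plotted as mean graphs centred on the log of the panel-mean LC50. Bars to the right mark lines with lower log LC50 than the mean.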

CCRF-CEM = experiment: Antitumor activity against CCRF-CEM leukemia cell line; conditions: Homo sapiens, read-out: Log LC50 (the source's name) (converted); how it was run: as §1
DMS-114 = experiment: Antitumor activity against DMS 114 cell line; conditions: Homo sapiens; how it was run: as §1
EKVX = experiment: Antitumor activity against EKVX cell line; conditions: Homo sapiens; how it was run: as §1
HCT-15 = experiment: Antitumor activity against HCT-15 cell line; conditions: Homo sapiens, read-out: Log LC50 (the source's name) (converted); how it was run: as §1
HOP-62 = experiment: Antitumor activity against HOP-62 cell line; conditions: Homo sapiens; how it was run: as §1
HOP-18 = experiment: Antitumor activity against HOP-18 cell line; conditions: Homo sapiens, read-out: Log LC50 (the source's name) (converted); how it was run: as §1
HOP-92 = experiment: Antitumor activity against HOP-92 cell line; conditions: Homo sapiens, read-out: Log LC50 (the source's name) (converted); how it was run: as §1
HT-29 = experiment: Antitumor activity against HT 29 cell line; conditions: Homo sapiens, read-out: Log LC50 (the source's name) (converted); how it was run: as §1
K562 = experiment: Antitumor activity against K-562 leukemia cell line; conditions: Homo sapiens, read-out: Log LC50 (the source's name) (converted); how it was run: as §1
KM12 = experiment: Antitumor activity against KM 12 cell line; conditions: Homo sapiens, read-out: Log LC50 (the source's name) (converted); how it was run: as §1
KM-20L2 = experiment: Antitumor activity against KM 20L2 cell line; conditions: Homo sapiens; how it was run: as §1
IGROV-1 = experiment: Antitumor activity against IGROVI cell line; conditions: Homo sapiens; how it was run: as §1
LXFL 529 = experiment: Antitumor activity against […] cell line; conditions: Homo sapiens; how it was run: as §1
M14 = experiment: Antitumor activity against M 14 cell line; conditions: Homo sapiens; how it was run: as §1
M19-MEL = experiment: Antitumor activity against M 19-MEL cell line; conditions: Homo sapiens; how it was run: as §1
LOX IMVI [1] = experiment: Antitumor activity against LOX IMVI cell line; conditions: Homo sapiens; how it was run: as §1
MOLT-4 = experiment: Antitumor activity against MOLT-4 leukemia cell line; conditions: Homo sapiens; how it was run: as §1
Malme-3M = experiment: Antitumor activity against MALME-3M cell line; conditions: Homo sapiens; how it was run: as §1
NCI-H522 = experiment: Antitumor activity against NCI-H522 cell line; conditions: Homo sapiens; how it was run: as §1
NCI-H226 = experiment: Antitumor activity against NCI-H226 cell line; conditions: Homo sapiens; how it was run: as §1
OVCAR-8 = experiment: Antitumor activity against OVCAR-8 cell line; conditions: Homo sapiens, read-out: Log LC50 (the source's name) (converted); how it was run: as §1
OVCAR-3 = experiment: Antitumor activity against OVCAR-3 cell line; conditions: Homo sapiens; how it was run: as §1
NCI-H322M = experiment: Antitumor activity against NCI-H322M cell line; conditions: Homo sapiens, read-out: Log LC50 (the source's name) (converted); how it was run: as §1
OVCAR-5 = experiment: Antitumor activity against OVCAR-5 cell line; conditions: Homo sapiens; how it was run: as §1
RPMI-8226 = experiment: Antitumor activity against RPMI-8226 leukemia cell line; conditions: Homo sapiens, read-out: Log LC50 (the source's name) (converted); how it was run: as §1
CAKI-1 = experiment: Antitumor activity against Renal cancer CAKI-1 cell line; conditions: Homo sapiens, read-out: Log LC50 (the source's name) (converted); how it was run: as §1
786-0 = experiment: Antitumor activity against Renal cancer 786-O cell line; conditions: Homo sapiens; how it was run: as §1
ACHN = experiment: Antitumor activity against Renal cancer ACHN cell line; conditions: Homo sapiens, read-out: Log LC50 (the source's name) (converted); how it was run: as §1
SN12C = experiment: Antitumor activity against Renal cancer SN 12C cell line; conditions: Homo sapiens; how it was run: as §1
TK-10 = experiment: Antitumor activity against Renal cancer TK-10 cell line; conditions: Homo sapiens; how it was run: as §1
UO-31 = experiment: Antitumor activity against Renal cancer UO-31 cell line; conditions: Homo sapiens; how it was run: as §1
SK-MEL-2 = experiment: Antitumor activity against SK-MEL-2 cell line; conditions: Homo sapiens, read-out: Log LC50 (the source's name) (converted); how it was run: as §1
SF-539 = experiment: Antitumor activity against SF-539 cell line; conditions: Homo sapiens; how it was run: as §1
SNB-19 = experiment: Antitumor activity against SNB-19 cell line; conditions: Homo sapiens
How it was run: (§2)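 Screened against a panel of up to 60 human cancer cell lines. Read-out is LC50, the drug concentration lethal to 50% of the cells, expressed as log LC50. The mean log LC50 across the screened lines is the centre line of the mean graph. Each line's deviation from that mean is shown as a bar.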

SNB- = experiment: Antitumor activity against SNB-71 cell line; conditions: Homo sapiens, read-out: Log LC50 (the source's name) (converted); how it was run: as §2
SF-295 = experiment: Antitumor activity against SF-295 cell line; conditions: Homo sapiens, read-out: Log LC50 (the source's name) (converted); how it was run: as §1
SW-620 = experiment: Antitumor activity against SW-620 cell line; conditions: Homo sapiens; how it was run: as §2
SK-MEL-5 = experiment: Antitumor activity against SK-MEL-5 cell line; conditions: Homo sapiens; how it was run: as §2
SNB-75 = experiment: Antitumor activity against SNB-75 cell line; conditions: Homo sapiens; how it was run: as §2
SK-OV-3 = experiment: Antitumor activity against SK-OV-3 cell line; conditions: Homo sapiens, read-out: Log LC50 (the source's name) (converted); how it was run: as §2
SK-MEL-28 = experiment: Antitumor activity against SK-MEL-28 cell line; conditions: Homo sapiens; how it was run: as §2
UACC-257 = experiment: Antitumor activity against UACC-257 cell line; conditions: Homo sapiens; how it was run: as §2
U-251 = experiment: Antitumor activity against U251 cell line; conditions: Homo sapiens; how it was run: as §2
[2] = Mean log10 LC50 was determined; how it was run: as §2
DLD-1 = experiment: Antitumor activity against DLD-1 cell line; conditions: Homo sapiens; how it was run: as §1
HCC 2998 = experiment: Antitumor activity against HCC2998 cell line; conditions: Homo sapiens, read-out: Log LC50 (the source's name) (converted); how it was run: as §1
SF-268 = experiment: Antitumor activity against SF-268 cell line; conditions: Homo sapiens; how it was run: as §1
XF498 = experiment: Antitumor activity against XF 498 cell line; conditions: Homo sapiens, read-out: Log LC50 (the source's name) (converted); how it was run: as §2
RXF 393 = experiment: Antitumor activity against Renal cancer RXF-393 cell line; conditions: Homo sapiens; how it was run: as §1
OVCAR-4 = experiment: Antitumor activity against OVCAR-4 cell line; conditions: Homo sapiens; how it was run: as §1
LOX IMVI [3] = experiment: Antitumor activity against LOX IMV cell line; conditions: Homo sapiens, read-out: Log LC50 (the source's name) (converted); how it was run: as §1

SMILES: CC(=O)OC1CCn2c1nc1c2C(=O)C(N2CC2)=C(C)C1=O (stereo not given)
- LC50 (A549): 7760 nM
- CC50 (CCRF-CEM): > 100000 nM
- LC50 (DMS-114): > 100000 nM
- LC50 (EKVX): 832 nM
- CC50 (HCT-15): 3090 nM
- LC50 (HOP-62): 219 nM
- CC50 (HOP-18): 3160 nM
- CC50 (HOP-92): 11200 nM
- CC50 (HT-29): 5370 nM
- CC50 (K562): > 100000 nM
- CC50 (KM12): 1070 nM
- LC50 (concentration lethal to 50% of cells) (KM-20L2): 4370 nM
- LC50 (IGROV-1): 8130 nM
- LC50 (LXFL 529): 525 nM
- LC50 (M14): 324 nM
- LC50 (M19-MEL): > 100000 nM
- LC50 (LOX IMVI [1]): 66.1 nM
- LC50 (MOLT-4): > 100000 nM
- LC50 (Malme-3M): 589 nM
- LC50 (NCI-H522): 100 nM
- LC50 (NCI-H226): 955 nM
- CC50 (OVCAR-8): 1000 nM
- LC50 (OVCAR-3): 3390 nM
- CC50 (NCI-H322M): 2690 nM
- LC50 (OVCAR-5): 3390 nM
- CC50 (RPMI-8226): > 100000 nM
- CC50 (CAKI-1): 6460 nM
- LC50 (786-0): 347 nM
- CC50 (ACHN): 2340 nM
- LC50 (SN12C): 617 nM
- LC50 (TK-10): 2880 nM
- LC50 (concentration lethal to 50% of cancer cells) (UO-31): 145 nM
- CC50 (SK-MEL-2): 479 nM
- LC50 (concentration lethal to 50% of cells) (SF-539): 631 nM
- LC50 (SNB-19): 2570 nM
- CC50 (SNB-): 6460 nM
- CC50 (SF-295): 2000 nM
- LC50 (SW-620): 4270 nM
- LC50 (SK-MEL-5): 224 nM
- LC50 (SNB-75): 603 nM
- CC50 (SK-OV-3): 2950 nM
- LC50 (SK-MEL-28): 603 nM
- LC50 (UACC-257): 2040 nM
- LC50 (U-251): 3090 nM
- Mean log LC50 [2]: -5.68
- LC50 (DLD-1): 53700 nM
- CC50 (HCC 2998): 372 nM
- LC50 (SF-268): 5620 nM
- CC50 (XF498): 126 nM
- LC50 (RXF 393): 51.3 nM
- LC50 (OVCAR-4): 380 nM

SMILES: CC(=O)OC1CCn2c1nc1c2C(=O)C(C)=C(N2CC2)C1=O (stereo not given)
- CC50 (LOX IMVI [3]): < 10 nM
- LC50 (Malme-3M): 55 nM
- LC50 (SK-MEL-5): < 10 nM
- Mean log LC50 [2]: -6.61

Reference: ChEMBL document CHEMBL1127500, “Structure-activity studies of benzimidazole-based DNA-cleaving agents. Comparison of benzimidazole, pyrrolobenzimidazole, and tetrahydropyridobenzimidazole analogues” (1994)
